Compound activity deposited in PubChem BioAssay by several laboratories.
An excerpt weighted towards active compounds, which were near 2.5% of everything screened.
MBD2 inh – blocks human MBD2 binding to methylated DNA; Q9UBB5; TR-FRET, MBD2 binding to methylated oligonucleotide; AID 686964; 370,000 compounds, 0.31% hits; inhibition, % at 4.4 µM; in the data active = inhibition above about 13%
Target sequence (Q9UBB5 whole entry, looked up): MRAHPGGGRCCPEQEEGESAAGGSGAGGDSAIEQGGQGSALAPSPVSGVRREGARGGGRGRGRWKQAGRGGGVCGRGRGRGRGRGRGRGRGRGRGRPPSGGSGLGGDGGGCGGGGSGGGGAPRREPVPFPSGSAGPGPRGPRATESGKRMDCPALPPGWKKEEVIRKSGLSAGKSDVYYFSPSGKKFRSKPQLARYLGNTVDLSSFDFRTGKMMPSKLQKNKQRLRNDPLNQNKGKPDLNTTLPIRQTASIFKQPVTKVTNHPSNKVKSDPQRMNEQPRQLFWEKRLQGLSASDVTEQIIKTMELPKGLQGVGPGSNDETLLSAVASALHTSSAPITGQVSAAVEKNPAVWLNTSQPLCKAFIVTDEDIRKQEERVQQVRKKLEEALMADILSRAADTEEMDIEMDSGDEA
UHRF1 binding – UHRF1 methyl-DNA binding inhibition. Q96T88. UHRF1 binding to methylated oligo, TR-FRET. inhibition, % at 4.4 µM. 370,000 compounds, 0.75% hits; in the data active = inhibition above about 21%;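 also: UHRF1 SRA domain binding a hemimethylated CpG hairpin DNA probe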
ABHD5 PLIN5 PPI – inhibitors of human ABHD5-perilipin-5 interaction | Q00G26+Q8WTS1 | AID 602281 | Split G. princeps luciferase complementation, luminescence, 4 h | 360,000 compounds, 0.78% hits | inhibition, % at 4 µM;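 active = inhibition above the mean inhibition across every tested compound plus 3 SD, cut at about 22% in these data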
Rin1 Abl inh – inhibitors of human Rin1-Abl protein interaction; P00519+Q13671; 360,000 compounds, 0.4% hits; inhibition, % at 7.35 µM; AID 588664; TR-FRET Rin1/Abl binding, biochemical; in the data active = inhibition above about 5%, passing the limit was not always enough
B2AR ag – activates human beta-2 adrenergic receptor causing internalization. Am2.2-beta2AR cells, FAP receptor internalization, flow cytometry. 340,000 compounds, 0.43% hits. response, % (concentration not given with the values);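 active = response above a set limit, near 3 SD of response in nonfluorescent compounds, cut at about 42% in these data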
Arr AP2 block – blocks beta-arrestin peptide binding to AP2 adaptin. FITC-arrestin peptide / GST-AP2 beads, flow cytometry; AP2 beta2 appendage carries R879A mutation. inhibition, % at 10 µM. 340,000 compounds, 0.31% hits. AID 504490;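 active = inhibition above a set limit, near 3 SD of compounds lacking own fluorescence, cut at about 54% in these data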
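Assay system: GST-AP2 R879A bound to glutathione beads, E. coli-expressed; Medium: PBS with 0.05% Tween 20 and 0.1% BSA; Also added: fluorescein-tagged arrestin peptide at 50 nM final; Timing: 12 min plus 1 h, RT; Measured by: flow cytometry, FL1 (488/535 nm); Evaluation: percent drop in bead-associated FITC signal.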
Rin1 Abl conf – Rin1-Abl interaction inhibition confirmation; shares compounds with Rin1 Abl inh; TR-FRET Rin1-Abl binding, purified proteins; inhibition, % at 7.35 µM; 1,300 compounds, 49% hits; AID 602124
GFP quench – quenches GFP fluorescence, counter-screen for Rin1-Abl inhibitors; inhibition, % at 6.75 µM; shares compounds with Rin1 Abl inh; inhibitors/quenchers counterscreen; 1,300 compounds, 8.5% hits; AID 602125;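 also: ABL1-eGFP fusion protein alone without its partner RIN1-SBP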
GFP quench dose – counter-screen for Rin1-Abl inhibitors: GFP quenchers, dose response; shares compounds with Rin1 Abl inh; GFP fluorescence interference/quenching counterscreen; IC50, µM; 230 tested, under 10 active; AID 602182; call rule not given here;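 also: ABL1-eGFP fusion protein alone without its RIN1 binding partner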
Each line names hits and unclear results; the compound was inactive in the other large screens (follow-up assays come after a bar, where shown). Rule as the data show it, unless noted: active = inhibition above about 6.5%; inactive = the rest.

COc1ccc(N=C(N)NC(=O)OCc2ccccc2)cc1	none (no result: ABHD5 PLIN5 PPI, Rin1 Abl inh, B2AR ag, Arr AP2 block)
COc1ccc(CNC(=O)COC(=O)C(CCSC)NC(=O)c2ccco2)cc1OC (stereo not drawn)	none
CC(C)c1ccc(NC(=O)CSc2nnc(CN3CCOCC3)n2C)cc1	Rin1 Abl inh 18.1 | Rin1 Abl conf 25.5 | GFP quench inactive | GFP quench dose inactive
CCOC(=O)c1sc2nc(C)nc(NCc3ccccc3OC)c2c1C	none
COc1cc2nc(Nc3ccc(F)cc3)nc(N)c2cc1OC	Rin1 Abl inh 14 | Rin1 Abl conf 16 | GFP quench inactive
C=C[C@H]1CN2CCC1C[C@H]2[C@H](O)c1ccnc2ccc(OC)cc12 (stereo partly drawn)	none
Cc1ccc(S(=O)(=O)N2CCC(c3nc4ccccc4o3)CC2)s1	none (no result: ABHD5 PLIN5 PPI, Rin1 Abl inh, B2AR ag, Arr AP2 block)
CC(=O)Nc1sc2c(c1-c1nc3ccccc3s1)CCN(C(C)=O)C2	none (no result: ABHD5 PLIN5 PPI, Rin1 Abl inh, B2AR ag, Arr AP2 block)
Cc1ccc(C)c(NC(=O)C2C3C=CC(O3)C2C(=O)O)c1 (stereo not drawn)	Rin1 Abl inh 7.6 | Rin1 Abl conf inactive | GFP quench inactive
O=c1oc(-c2ccc([N+](=O)[O-])cc2)nc2ccc(O)cc12	Rin1 Abl inh 16.9 | Rin1 Abl conf inactive | GFP quench inactive
COc1cccc(N2CCN(C(=O)c3cccc(NC4=NC5CS(=O)(=O)CC5S4)c3)CC2)c1 (stereo not drawn)	none
O=c1[nH]c(CSc2nnnn2-c2ccccc2)nc2ccccc12	Rin1 Abl inh 9.8 | Rin1 Abl conf inactive | GFP quench inactive
CC[C@]12c3[nH]c4ccc(OC)cc4c3CCN1C(=O)C(CC(=O)NCC13CC4CC(CC(C4)C1)C3)C[C@@H]2C(=O)N1CCN(C(=O)c2ccco2)CC1 (stereo partly drawn)	Rin1 Abl inh 54.0 (no result: MBD2 inh, UHRF1 binding) | Rin1 Abl conf 59.2 | GFP quench inactive | GFP quench dose inactive
O=C1Nc2ccccc2/C1=C/c1cnc(-c2ccccc2)[nH]1	none
Cc1noc(C)c1NC(=O)NC(c1ccccc1)c1ccccc1	Rin1 Abl inh 6.3 | Rin1 Abl conf inactive | GFP quench inactive
CC(=O)c1ccc(OC(C)C)c(CN2CCCCC2)c1	Rin1 Abl inh 8.6 | Rin1 Abl conf inactive | GFP quench inactive
C=CCC(=O)N1CCCC(C(=O)c2ccc(Cl)cc2)C1 (stereo not drawn)	Rin1 Abl inh 6.9 | Rin1 Abl conf inactive | GFP quench inactive
COc1cccc(N(CC(=O)NCC2CCCO2)C(=O)CNS(=O)(=O)c2ccccc2)c1 (stereo not drawn)	Rin1 Abl inh 9.8 | Rin1 Abl conf inactive | GFP quench inactive
COc1ccc(/C=C2/C(=O)N(c3ccccc3)N=C2C)cc1OC	Rin1 Abl inh 18 | Rin1 Abl conf inactive | GFP quench inactive
CC(C)(C)N1Cc2nnn(CC3CCCCC3)c2-c2cc(F)ccc2S1(=O)=O	none (no result: ABHD5 PLIN5 PPI, Rin1 Abl inh, B2AR ag, Arr AP2 block)
CCOC(=O)c1ccc(CNC(=O)C(Cc2c[nH]c3ccccc23)NC(C)=O)o1 (stereo not drawn)	Rin1 Abl inh 8.1 | Rin1 Abl conf inactive | GFP quench inactive
Oc1ccc(/C=N/Nc2ccnc3cc(Cl)ccc23)c(O)c1O	Rin1 Abl inh 24, B2AR ag 106 | Rin1 Abl conf 26 | GFP quench 7.5
O=C(CCN1C(=O)/C(=C\c2ccco2)SC1=S)Nc1ccc(C(=O)O)c(O)c1	UHRF1 binding 62, Rin1 Abl inh 10 | Rin1 Abl conf inactive | GFP quench 7.3
COC(=O)[C@]12C=CCN1[C@H](c1ccccc1)c1c(c3ccccc3n1S(=O)(=O)c1ccc(C)cc1)C2	none (no result: ABHD5 PLIN5 PPI, Rin1 Abl inh, B2AR ag, Arr AP2 block)
COc1ccccc1-n1c(SCC(=O)N2CCCCC2)nc(O)c(Cc2ccccc2)c1=O	none
C[C@@H]1O[C@@H](OC[C@@H]2O[C@H](Oc3c(-c4ccc(O)cc4)oc4cc(O)cc(O)c4c3=O)[C@@H](O)[C@H](O)[C@H]2O)[C@H](O)[C@H](O)[C@H]1O	none
CC(C)N(C)c1ncnc2c1ncn2[C@H]1CN(Cc2ccc(Cl)cc2)C[C@@H](CO)O1	Rin1 Abl inh 6.2 (no result: B2AR ag, Arr AP2 block) | Rin1 Abl conf 6.3 | GFP quench inactive
COC(=O)CN(Cc1cn(Cc2ccccc2)nn1)S(=O)(=O)c1ccccc1Br	none (no result: ABHD5 PLIN5 PPI, Rin1 Abl inh, B2AR ag, Arr AP2 block)
COc1ccc(NS(=O)(=O)c2ccc3c(c2)[C@H]2C=CC[C@H]2[C@@H](c2ccc(C(=O)O)cc2)N3)cc1	Rin1 Abl inh 9.2 | Rin1 Abl conf 9.5 | GFP quench 16.6
CCOc1c(Cl)cc(C(=O)Nc2ccccc2C(=O)O)cc1Cl	Rin1 Abl inh 13.1 | Rin1 Abl conf 19.0 | GFP quench inactive | GFP quench dose inactive
OC[C@@H]1CN(Cc2ccc(-c3ccccc3)cc2)C[C@H](n2cnc3c(NC4CCC4)ncnc32)O1	Rin1 Abl inh 18 (no result: B2AR ag, Arr AP2 block) | Rin1 Abl conf 24 | GFP quench inactive | GFP quench dose inactive
CN(CC#CC1=CCCCC1)/C(N)=N/C(=O)OCc1ccccc1	none (no result: ABHD5 PLIN5 PPI, Rin1 Abl inh, B2AR ag, Arr AP2 block)
CC[C@@H](NCCCn1ccc(NC(=O)OCc2ccccc2)nc1=O)c1ccccc1	Rin1 Abl inh 8.4 (no result: B2AR ag, Arr AP2 block) | Rin1 Abl conf 8.8 | GFP quench inactive
CCC1CCc2sc(C(=O)N(C)CC(=O)Nc3ccc(OC)cc3)cc2C1 (stereo not drawn)	none
O=C(CNC(=O)c1ccccc1)NCC(c1ccco1)N1CCCC1 (stereo not drawn)	none
Cc1ccccc1C(=O)N(Cc1ccccn1)CC1CCCO1 (stereo not drawn)	none (no result: ABHD5 PLIN5 PPI, Rin1 Abl inh, B2AR ag, Arr AP2 block)
O=[N+]([O-])c1cccc(S(=O)(=O)NCCOc2cccc3cccnc23)c1	Rin1 Abl inh 10 | Rin1 Abl conf inactive | GFP quench inactive
COc1cc2nc(Nc3ccc(C)c(Cl)c3)nc(N)c2cc1OC	none
CCOC(=O)C1(Cc2ccc(OC)cc2)CCN(C(=O)CN2CCCCC2=O)CC1	Rin1 Abl inh 9.9 | Rin1 Abl conf inactive | GFP quench inactive
Cc1ccc(NC(=O)CN2CCCCCC2)c(Br)c1	Rin1 Abl inh 10.5 | Rin1 Abl conf inactive | GFP quench inactive
COC(=O)[C@H]1C[C@@]2(C)c3ccccc3N(S(=O)(=O)c3ccccc3)[C@H]2N1C(=O)CNC1CCCCC1	none (no result: ABHD5 PLIN5 PPI, Rin1 Abl inh, B2AR ag, Arr AP2 block)
Cc1[nH][nH]c(=O)c1C(c1c(C)[nH][nH]c1=O)c1cn(Cc2cccc3ccccc23)c2ccccc12	Rin1 Abl inh 19.3 | Rin1 Abl conf 6.5 | GFP quench inactive
CC(/C=C/C=C/c1ccccc1)=N\NC(=O)c1cccnc1	none
